ChEMBL document CHEMBL3865790, “2-(Phenylsulfonyl)quinoline N-hydroxyacrylamides as potent anticancer agents inhibiting histone deacetylase” (Eur J Med Chem, 2016)
Active and inactive are the calls of the source. The rule behind the calls is not given here.

Key:
[1] = Antiproliferative activity against human A549 cells after 48 hrs by SRB assay; format: functional
Summary of the method: (§1)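 Cells grown in RPMI 1640 with 10% FBS and antibiotics, then seeded in medium with 5% FBS. A T0 plate was fixed with 10% TCA at 24 h. Remaining cells were exposed to compound or DMSO for 48 h, TCA-fixed, and stained with 0.4% SRB in 1% acetic acid. Dye was solubilized in 10 mM Trizma base and read at 515 nm.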

[2] = Antiproliferative activity against human PC3 cells after 48 hrs by SRB assay; format: functional, PC-3; summary of the method: as §1
[3] = Antiproliferative activity against human HCT116 cells after 48 hrs by SRB assay; format: functional, HCT-116; summary of the method: as §1
[4] = Antiproliferative activity against human HL60 cells after 48 hrs by SRB assay; format: functional, HL-60; summary of the method: as §1
Histone deacetylase 1 = Histone deacetylase 1 (Homo sapiens, UniProt Q13547); assay: Inhibition of C-terminal His/FLAG-tagged full length recombinant human HDAC1 expressed in baculovirus expression system assessed as release of 7-amino-4-methylcoumarin by fluorogenic assay
Sequence of Histone deacetylase 1 (Q13547 whole entry): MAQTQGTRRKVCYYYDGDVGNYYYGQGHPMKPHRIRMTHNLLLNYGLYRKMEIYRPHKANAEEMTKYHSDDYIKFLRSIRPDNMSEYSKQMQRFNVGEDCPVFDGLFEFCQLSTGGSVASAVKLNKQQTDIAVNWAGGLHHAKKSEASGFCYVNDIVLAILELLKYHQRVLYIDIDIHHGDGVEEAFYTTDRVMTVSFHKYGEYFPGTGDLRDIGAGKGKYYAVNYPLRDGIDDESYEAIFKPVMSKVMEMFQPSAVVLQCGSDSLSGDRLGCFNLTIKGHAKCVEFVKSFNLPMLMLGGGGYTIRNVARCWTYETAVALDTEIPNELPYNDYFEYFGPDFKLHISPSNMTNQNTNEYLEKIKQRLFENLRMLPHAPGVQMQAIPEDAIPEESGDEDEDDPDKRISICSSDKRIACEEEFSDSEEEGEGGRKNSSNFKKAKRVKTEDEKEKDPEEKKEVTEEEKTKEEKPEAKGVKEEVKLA

Histone deacetylase 2 = Histone deacetylase 2 (Homo sapiens, UniProt Q92769); assay: Inhibition of full length recombinant human HDAC2 expressed in baculovirus expression system assessed as release of 7-amino-4-methylcoumarin by fluorogenic assay
Sequence of Histone deacetylase 2 (Q92769 whole entry): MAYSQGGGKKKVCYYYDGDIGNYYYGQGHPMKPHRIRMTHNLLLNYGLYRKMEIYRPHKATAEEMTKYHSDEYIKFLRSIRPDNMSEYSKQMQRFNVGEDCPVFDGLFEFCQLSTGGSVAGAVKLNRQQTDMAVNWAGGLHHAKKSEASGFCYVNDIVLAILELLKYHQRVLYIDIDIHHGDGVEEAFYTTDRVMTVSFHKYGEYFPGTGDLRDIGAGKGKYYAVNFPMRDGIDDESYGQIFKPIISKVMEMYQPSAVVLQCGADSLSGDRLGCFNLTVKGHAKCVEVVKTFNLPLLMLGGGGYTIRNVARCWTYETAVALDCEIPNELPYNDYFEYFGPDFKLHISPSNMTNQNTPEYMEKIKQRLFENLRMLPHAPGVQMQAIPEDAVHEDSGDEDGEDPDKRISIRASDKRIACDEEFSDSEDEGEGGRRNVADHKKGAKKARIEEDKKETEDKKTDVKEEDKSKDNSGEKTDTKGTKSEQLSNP

Histone deacetylase 8 = target: T1, Histone deacetylase 8 (Homo sapiens, UniProt Q9BY41); assay: Inhibition of His-tagged full length recombinant human HDAC8 expressed in baculovirus expression system assessed as release of 7-amino-4-methylcoumarin by fluorogenic assay
T1 sequence (Q9BY41 whole entry): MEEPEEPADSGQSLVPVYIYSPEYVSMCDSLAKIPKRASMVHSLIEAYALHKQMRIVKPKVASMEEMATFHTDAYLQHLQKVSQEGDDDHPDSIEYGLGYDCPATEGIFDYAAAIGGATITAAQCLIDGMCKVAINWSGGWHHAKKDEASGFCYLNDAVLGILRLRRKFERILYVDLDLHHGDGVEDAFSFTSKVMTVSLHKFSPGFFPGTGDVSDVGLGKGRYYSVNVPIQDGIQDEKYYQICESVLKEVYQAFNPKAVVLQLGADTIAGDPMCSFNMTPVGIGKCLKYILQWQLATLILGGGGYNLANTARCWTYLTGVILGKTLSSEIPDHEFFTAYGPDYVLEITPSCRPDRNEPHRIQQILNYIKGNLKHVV

HCT-116 [5] = conditions: Homo sapiens, at 0.3 µM
PC-3 = conditions: Homo sapiens, at 0.3 µM
[6] = target: T2, Protein deacetylase HDAC6 (Homo sapiens, UniProt Q9UBN7); assay: Inhibition of full length recombinant human HDAC6 expressed in baculovirus expression system assessed as release of 7-amino-4-methylcoumarin by fluorogenic assay
T2 sequence (Q9UBN7 whole entry): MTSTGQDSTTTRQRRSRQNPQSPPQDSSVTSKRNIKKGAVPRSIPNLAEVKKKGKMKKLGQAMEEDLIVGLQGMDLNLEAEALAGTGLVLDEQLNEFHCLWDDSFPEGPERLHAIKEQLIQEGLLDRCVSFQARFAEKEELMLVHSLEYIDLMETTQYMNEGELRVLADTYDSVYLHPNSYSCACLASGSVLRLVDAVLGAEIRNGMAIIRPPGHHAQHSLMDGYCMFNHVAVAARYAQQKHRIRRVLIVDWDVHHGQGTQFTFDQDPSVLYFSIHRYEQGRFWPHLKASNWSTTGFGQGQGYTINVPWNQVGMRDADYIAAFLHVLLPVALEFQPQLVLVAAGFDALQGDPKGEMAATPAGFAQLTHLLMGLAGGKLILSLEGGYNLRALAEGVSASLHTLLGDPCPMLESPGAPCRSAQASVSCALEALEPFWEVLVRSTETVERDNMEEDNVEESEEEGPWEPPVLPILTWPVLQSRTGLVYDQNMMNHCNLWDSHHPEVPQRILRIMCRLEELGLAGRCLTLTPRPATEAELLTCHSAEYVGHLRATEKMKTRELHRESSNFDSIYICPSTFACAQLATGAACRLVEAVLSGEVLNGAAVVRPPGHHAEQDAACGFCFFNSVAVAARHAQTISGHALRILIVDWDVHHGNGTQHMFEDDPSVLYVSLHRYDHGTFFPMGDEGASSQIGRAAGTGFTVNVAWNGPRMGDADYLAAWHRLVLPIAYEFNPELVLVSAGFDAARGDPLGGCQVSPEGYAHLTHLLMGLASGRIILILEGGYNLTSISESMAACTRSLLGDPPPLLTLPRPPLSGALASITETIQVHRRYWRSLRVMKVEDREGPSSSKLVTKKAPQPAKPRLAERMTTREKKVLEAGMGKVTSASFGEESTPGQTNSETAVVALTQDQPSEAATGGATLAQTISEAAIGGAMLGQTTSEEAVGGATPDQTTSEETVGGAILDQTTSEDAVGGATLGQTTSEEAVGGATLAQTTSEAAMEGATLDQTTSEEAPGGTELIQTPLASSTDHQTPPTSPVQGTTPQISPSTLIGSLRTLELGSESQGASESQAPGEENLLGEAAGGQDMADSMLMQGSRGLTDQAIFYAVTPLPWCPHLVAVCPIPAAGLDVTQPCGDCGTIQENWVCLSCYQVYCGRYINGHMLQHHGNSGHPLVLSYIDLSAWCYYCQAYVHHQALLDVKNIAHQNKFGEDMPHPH

HCT-116 [7] = assay: Antitumor activity in human HCT116 cells xenografted in nude mouse assessed as tumor growth inhibition administered daily through oral route; format: functional, cell-based
Summary of the method: (§2)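 Male nude mice, 8 weeks old, implanted s.c. in the right flank with 1 x 10^7 log-phase HCT116 cells in PBS. Four groups of 7 received vehicle, 50 or 100 mg/kg test compound, or 200 mg/kg reference p.o. daily to endpoint, dosed at 10 mL/kg scaled to body weight. Tumor volume was taken as (w² × l)/2, and mice were monitored for adverse effects.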

[8] = Antitumor activity against human HCT116 cells xenografted in nude mouse assessed as tumor growth inhibition at 100 mg/kg, po qd; format: functional; conditions: HCT-116, po, read-out: TGI; summary of the method: as §2
[9] = Antitumor activity against human HCT116 cells xenografted in nude mouse assessed as tumor growth inhibition at 50 mg/kg, po qd; format: functional; conditions: HCT-116, po, read-out: TGI; summary of the method: as §2
Mus musculus [10] = assay: Toxicity in nude mouse xenografted with human HCT116 cells assessed as change in body weight at 50 to 100 mg/kg, po qd; format: organism-based, HCT-116; conditions: in vivo
Mus musculus [11] = assay: Toxicity in nude mouse xenografted with human HCT116 cells assessed as change in body weight at 200 mg/kg, po qd; format: organism-based, HCT-116; conditions: in vivo

Compound | GI50 ([1]; Homo sapiens, A549, 48 h) [nM] | GI50 ([2]; Homo sapiens, PC-3, 48 h) [nM] | GI50 ([3]; Homo sapiens, HCT-116, 48 h) [nM] | GI50 ([4]; Homo sapiens, HL-60, 48 h) [nM] | other results
COc1ccc(S(=O)(=O)c2ccc3c(/C=C/C(=O)NO)cccc3n2)cc1 | > 10000 | > 10000 | > 10000 | > 10000 | 
COc1ccc(S(=O)(=O)c2ccc3cc(/C=C/C(=O)NO)ccc3n2)cc1 | 4750 | 1350 | 1390 | 1140 | 
COc1ccc(S(=O)(=O)c2ccc3cccc(/C=C/C(=O)NO)c3n2)cc1 | 1320 | 790 | 310 | 1170 | 
O=C(/C=C/c1cccc(S(=O)(=O)c2ccc3cccc(F)c3n2)c1)NO | 640 | 320 | 440 | 720 | IC50 (Histone deacetylase 1): 5.74 nM; IC50 (Histone deacetylase 2): 15 nM; IC50 (Histone deacetylase 8): 200 nM; inhibition (HCT-116 [5]): Active; inhibition (PC-3): Active; IC50 [6]: 5.89 nM
COc1ccc(S(=O)(=O)c2nc3ccccc3cc2/C=C/C(=O)NO)cc1 | > 10000 | > 10000 | > 10000 | > 10000 | 
O=C(/C=C/c1cccc(S(=O)(=O)c2ccc3cccc(Cl)c3n2)c1)NO | 1420 | 1350 | 1310 | 2640 | 
O=C(/C=C/c1ccc(C(=O)c2ccc3ccccc3n2)cc1)NO | 1130 | 560 | 360 | 1150 | 
O=C(/C=C/c1cccc(S(=O)(=O)c2ccccn2)c1)NO | 1710 | 2650 | 1480 | 1980 | 
O=C(/C=C/c1cccc(C(=O)c2ccc3ccccc3n2)c1)NO | 840 | 470 | 350 | 1230 | 
O=C(/C=C/c1cccc(S(=O)(=O)c2ccc3ccccc3n2)c1)NO | 270 | 150 | 80 | 290 | IC50 (Histone deacetylase 1): 14 nM; IC50 (Histone deacetylase 2): 11.5 nM; TGI (HCT-116 [7]): Dose-dependent effect; IC50 (Histone deacetylase 8): 130 nM; inhibition in vivo at 100 mg/kg [8]: 58.8%; inhibition in vivo at 50 mg/kg [9]: 32.2%; inhibition (HCT-116 [5]): Active; inhibition (PC-3): Active; Activity (Mus musculus [10]): Non-Toxic; IC50 [6]: 15 nM
COc1ccc(S(=O)(=O)c2ccc3ccc(/C=C/C(=O)NO)cc3n2)cc1 | 1510 | 1010 | 240 | 830 | 
O=C(CCCCCCC(=O)Nc1ccccc1)NO [VORINOSTAT] |  |  |  |  | Activity (Mus musculus [11]): Non-Toxic; GI50 [1]: 1020 nM; GI50 [2]: 730 nM; GI50 [3]: 150 nM; GI50 [4]: 1740 nM
O=C(/C=C/c1cccc(S(=O)(=O)c2ccc3cc(Cl)ccc3n2)c1)NO | 1010 | 760 | 920 | 1330 | 
O=C(/C=C/c1cccc(S(=O)(=O)Nc2ccccc2)c1)NO [BELINOSTAT] | 780 | 390 | 130 | 1090 | inhibition (HCT-116 [5]): Active; inhibition (PC-3): Active; IC50 [6]: 50 nM
COc1ccc2nc(S(=O)(=O)c3cccc(/C=C/C(=O)NO)c3)ccc2c1 | 350 | 280 | 240 | 720 | 
O=C(/C=C/c1ccc(S(=O)(=O)c2ccc3ccccc3n2)cc1)NO | 880 | 490 | 310 | 800 | 
